IDH1 mut inh: blocks human IDH1 R132H reductase activity; O75874; diaphorase/resazurin fluorescence, 60 min; inhibition, % at 10 µM; 70,000 tested, 0.18% active; in the data active means inhibition above about 34%; inconclusive means no clear call, values can overlap the other calls; inactive means below about 11%;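 further: 0% = DMSO and 100% = no enzyme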
Target sequence (O75874 whole entry R132H): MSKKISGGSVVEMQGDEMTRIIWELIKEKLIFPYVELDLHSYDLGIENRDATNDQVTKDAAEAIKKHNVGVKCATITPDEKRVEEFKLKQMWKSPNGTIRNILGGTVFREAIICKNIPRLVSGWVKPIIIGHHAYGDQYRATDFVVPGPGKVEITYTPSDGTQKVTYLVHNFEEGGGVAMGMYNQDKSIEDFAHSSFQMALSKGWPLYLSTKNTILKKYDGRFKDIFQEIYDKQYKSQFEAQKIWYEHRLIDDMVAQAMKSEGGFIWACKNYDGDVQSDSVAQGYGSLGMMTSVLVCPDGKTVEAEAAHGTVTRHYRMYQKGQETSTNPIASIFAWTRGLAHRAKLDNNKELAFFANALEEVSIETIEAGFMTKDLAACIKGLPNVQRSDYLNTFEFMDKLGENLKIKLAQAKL
KDM4C inh: blocks human GASC-1 (KDM4C) demethylase activity. Q9H3R0. GST-KDM4C 2-372, H3K9me3 peptide, LANCE TR-FRET. AID 720574. 96,000 tested, 0.15% active. inhibition, % at 12.5 µM;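 active means mean replicate inhibition above about 25%, with at least 55% of replicates also reaching it, limit read from the data, passing the limit was not always enough; inconclusive means only one of those two conditions met; inactive means neither condition met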
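Material: GST-tagged GASC-1 (JMJD2C) catalytic fragment, aa 2-372. Input: enzyme final amount 10 nM. Medium: HEPES buffer, pH 7.5, plus ascorbate. Reagent: H3K9me3 peptide substrate, Fe(II), 2-oxoglutarate. Doses: single dose. Times: reaction 30 min RT, detection step 1 h RT. Measured by: LANCE TR-FRET. Evaluation: Fall in 671/618 emission ratio as inhibition.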
T cruzi growth-1: T. cruzi proliferation inhibition | 77,000 tested, 5.9% active | T. cruzi beta-gal in NIH3T3, GalScreen luminescence, 90 h | inhibition, % at 8.34 µM;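 active means mean inhibition above about 93%, with at least 55% of replicates each passing it, limit read from the data, passing the limit was not always enough; inconclusive means only one of those two conditions holds; inactive means neither condition holds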
T cruzi growth-2: inhibitors of T. cruzi proliferation | shares compounds with T cruzi growth-1 | T. cruzi beta-gal in NIH3T3, GalScreen luminescence, 90 h | inhibition, % at 8.35 µM | 5,600 tested, 72% active;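 active means mean replicate inhibition above about 95% and at least 55% of replicates individually reaching it, limit read from the data; inconclusive means only one of the two criteria is met; inactive means neither criterion is met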
T cruzi growth-3: inhibitors of T. cruzi proliferation; shares compounds with T cruzi growth-1; T. cruzi beta-gal in NIH3T3, GalScreen luminescence, 90 h; inhibition, % at 2.09 µM; 5,600 tested, 21% active;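 active means mean inhibition above about 95%, with at least 55% of replicates also reaching it, limit read from the data; inconclusive means meets just one of the two conditions; inactive means meets neither condition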;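 further: plate controls were neutral control median for no effect and positive control median for full effect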
NIH3T3 tox: cytotoxicity in mouse NIH/3T3 fibroblasts; shares compounds with T cruzi growth-1; NIH/3T3 viability, CellTiter-Glo ATP luminescence, 90 h; cytotoxicity (signal decrease), % at 8.35 µM; 5,600 tested, 14% active;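 active means mean signal decrease across replicates above about 35% based on untreated-well scatter, with enough replicates individually passing, limit read from the data; inconclusive means no rule stated though some were filed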;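 further: 0% = median of neutral control wells and 100% = median of positive control wells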
NIH3T3 tox 2: NIH/3T3 (mouse) viability loss; AID 651744; 5,600 tested, 56% active; inhibition, % at 24.9 µM; shares compounds with T cruzi growth-1; NIH/3T3 viability, CellTiter-Glo ATP luminescence, 90 h;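 active means mean loss of cell viability signal at or above a set limit, and enough replicates individually reaching it; inconclusive means meets only the mean limit or only the replicate share; inactive means meets neither condition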;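 further: 0% = median of neutral control wells and 100% = median of positive control wells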
* = called active by the depositor; u = inconclusive; x = no result given. The full list was thinned out, with hits kept by preference.

SMILES | IDH1 mut inh | KDM4C inh | T cruzi growth-1 | T cruzi growth-2 | T cruzi growth-3 | NIH3T3 tox | NIH3T3 tox 2
CC1=CC=C(C=O)C(C)(C)C1OC(=O)/C=C(\C)CO (stereo not given) | 0 | x | x | x | x | x | x
CN(C)CC#Cc1ccc([C@H]2[C@@H](CO)N(C(=O)C3CCCC3)[C@H]2C#N)cc1 | x | -2 | 25 | x | x | x | x
Cc1ccc(N(C(C)C(=O)Nc2ccc(Oc3ccccc3)cc2)S(C)(=O)=O)cc1 (stereo not given) | 0 | x | x | x | x | x | x
C[C@@H]1CN([C@@H](C)CO)S(=O)(=O)c2ccc(C#CC3CC3)cc2O[C@@H]1CN(C)C(=O)C1CCCCC1 | x | -1 | 100* | 105* | 88 | 14 | 20
O=C(COc1ccc2ccccc2c1)Nc1cccc(NC(=O)c2ccc(Cl)cc2Cl)c1 | 0 | x | x | x | x | x | x
COc1ccccc1NC(=O)N1CCCCN2[C@H](C1)[C@@H](c1ccc(C#Cc3ccccc3)cc1)[C@@H]2CO | x | -3 | 107* | 99* | 109* | 36* | 105*
Cc1ccc2nc(-c3ccc(NC(=O)C(C)Oc4ccc5c(C)cc(=O)oc5c4)cc3)sc2c1 (stereo not given) | 0 | x | x | x | x | x | x
N#C[C@@H]1[C@@H](c2ccc(C#CC3CCCC3)cc2)[C@H](CO)N1C(=O)Cc1ccccn1 | x | -3 | x | x | x | x | x
CC(C(=O)Nc1cccc2ccccc12)N(c1ccc(Cl)cc1)S(C)(=O)=O (stereo not given) | 1 | x | x | x | x | x | x
COC(=O)CCCCCCC(=O)N/N=C/c1cc(OC)ccc1O | 0 | x | x | x | x | x | x
Cc1noc(C)c1NC(=O)Nc1ccc2c(c1)C(=O)N([C@@H](C)CO)C[C@@H](C)[C@@H](CN(C)S(=O)(=O)c1c(C)noc1C)OCCCC[C@@H](C)O2 | x | 0 | 52 | x | x | x | x
CCCC#Cc1ccc([C@H]2[C@@H](C#N)N(C(=O)C3CC3)[C@@H]2CO)cc1 | x | -1 | u | 103* | 86 | -29 | 15
COC(=O)CCCCCCC(=O)N/N=C/C1=CC[C@H]2C[C@@H]1C2(C)C | 0 | x | x | x | x | x | x
Cc1ccc2ccc(C(Nc3ccccn3)c3ccc(Cl)c(Cl)c3)c(O)c2n1 (stereo not given) | 0 | x | x | x | x | x | x
COc1cccc(S(=O)(=O)N2CCCCN3[C@H](CO)[C@@H](c4ccc(-c5ccccc5)cc4)[C@@H]3C2)c1 | x | 0 | 65 | x | x | x | x
C[C@@H]1CN([C@H](C)CO)C(=O)c2cc(/C=C/c3ccccc3)cnc2O[C@@H]1CN(C)Cc1ccccc1F | 3 | -2 | 116* | 92 | 58 | -1 | 35*
N#C[C@@H]1[C@H](c2ccccc2)[C@@H](CO)N1C(=O)Cc1ccccc1 | x | -1 | 109* | 6 | -7 | -7 | 1
COc1ccccc1-c1ccc2c(c1)O[C@@H](CN(C)S(=O)(=O)c1ccc(C)cc1)[C@H](C)CN([C@H](C)CO)S2(=O)=O | 0 | -2 | 127* | 105* | 103* | 30 | 45*
CN(CC(=O)Nc1ccccc1[N+](=O)[O-])S(=O)(=O)c1ccccc1 | 1 | x | x | x | x | x | x
C[C@@H]1CN([C@H](C)CO)C(=O)c2cccc(NC(=O)Nc3ccccc3)c2O[C@H]1CN(C)Cc1ccc(C(F)(F)F)cc1 | 4 | 1 | 63 | x | x | x | x
Cc1ccc(C(=O)O)cc1NC(=O)COc1ccc(C(C)(C)C)cc1 | 0 | x | x | x | x | x | x
Cc1cccc(C)c1NC(=O)CN(C1CCCCC1)S(=O)(=O)c1ccc(Cl)cc1 | 0 | x | x | x | x | x | x
Cc1ccc([N+](=O)[O-])cc1NC(=O)c1cc(S(=O)(=O)N2CCOCC2)c(Cl)cc1Cl | 0 | x | x | x | x | x | x
